Assay results of several laboratories.
Compare with care: the assays were run in different laboratories.
LRRK2: Leucine-rich repeat serine/threonine-protein kinase 2 (LRRK2, Homo sapiens, UniProt Q5S007)
LRRK2 G2019S: Leucine-rich repeat serine/threonine-protein kinase 2 (LRRK2, Homo sapiens, UniProt Q5S007, G2019S)

| Compound | target | effect on | mode | technique | concentration | endpoint | value |
| --- | --- | --- | --- | --- | --- | --- | --- |
| Cn1cc(-c2cccc(N3CCc4c(sc5c4CC(C)(C)C5)C3=O)c2CO)cc(Nc2ccncn2)c1=O | LRRK2 | enzyme activity | inhibitor | – | 1 µM | inhibition | -1% |
| CC(C)(C)c1cc(C=C(C#N)C#N)cc(Br)c1O | LRRK2 | enzyme activity | inhibitor | – | 0.5 µM | remaining activity | 109% |
| N#CC1(c2ccccn2)CCN(Cc2cc(C(=O)O)c(=O)n3ccccc23)CC1 | LRRK2 G2019S | cell-free assay | – | competition with immobilised ligand | 1 µM | remaining binding | 100% |
| O=c1[nH]c2ccccc2n1C1CCN(Cc2ccc(-c3[nH]c4cc5ncnc5cc4nc3-c3ccccc3)cc2)CC1 | LRRK2 | cell-free assay | – | – | 0.5 µM | remaining signal | 103% |
| COc1ncccc1-c1cnn2ccc(N3CCN(C(=O)OC(C)C)CC3)nc12 | LRRK2 | binding | – | competition with immobilised ligand | 1 µM | remaining binding | 87% |
| Cn1cncc1[C@@](O)(COc1ccc(C#N)cc1-c1ccc(OC(F)(F)F)cc1)c1ccc(C#N)cc1 | LRRK2 G2019S | cell-free assay | – | competition with immobilised ligand | 1 µM | remaining binding | 91% |
| Nc1ncc(-c2nc(N3CCOCC3)nc(N3CCOCC3)n2)c(C(F)F)n1 | LRRK2 G2019S | binding | – | competition with immobilised ligand | 10 µM | remaining binding | 91% |
| C#Cc1n[nH]c2c(-c3cn(C(C)c4ccccn4)c(=O)[nH]c3=O)cc(F)cc12 (stereo not drawn) | LRRK2 | enzyme activity | inhibitor | – | 1 µM | inhibition | -0.2% |
| Cc1nn(C)cc1-c1nc2c(N3CCN(Cc4ccc(Cl)cc4)CC3)c(Cl)cnc2[nH]1 | LRRK2 G2019S | binding | – | competition with immobilised ligand | 1 µM | remaining binding | 85% |
